Experimental data: ChEMBL document CHEMBL1828598, “Discovery of gemfibrozil analogues that activate PPARα and enhance the expression of gene CPT1A involved in fatty acids catabolism” (Eur J Med Chem, 2011)
Activity calls are given as the source filed them. The rule behind the calls is not given here.

How the values were obtained:
[1] = target: T1, Peroxisome proliferator-activated receptor alpha (Homo sapiens, UniProt Q07869); experiment: Agonist activity at Gal4-fused PPARalpha expressed in HEK293 cells after 18 hrs by dual luciferase reporter gene assay; assay type: functional, cell-based
T1 sequence (Q07869 whole entry): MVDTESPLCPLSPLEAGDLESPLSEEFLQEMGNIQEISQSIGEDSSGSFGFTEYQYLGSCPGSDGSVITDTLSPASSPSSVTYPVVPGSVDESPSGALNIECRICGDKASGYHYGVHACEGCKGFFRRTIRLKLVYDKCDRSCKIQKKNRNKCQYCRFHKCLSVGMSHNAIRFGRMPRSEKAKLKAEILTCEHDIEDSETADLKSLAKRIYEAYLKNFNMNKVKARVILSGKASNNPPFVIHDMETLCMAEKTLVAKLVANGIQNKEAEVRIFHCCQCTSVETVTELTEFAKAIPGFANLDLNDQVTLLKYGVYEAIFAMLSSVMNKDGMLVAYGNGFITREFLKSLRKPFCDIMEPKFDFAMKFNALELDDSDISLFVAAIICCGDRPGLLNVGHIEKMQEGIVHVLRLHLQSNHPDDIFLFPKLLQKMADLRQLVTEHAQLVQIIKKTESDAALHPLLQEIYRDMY
In short: (§1)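 HEK293 cells were grown in DMEM with 10% FCS, penicillin/streptomycin, sodium pyruvate and nonessential amino acids at 37 °C, 5% CO2. The next day they were transfected in serum-free medium by calcium phosphate with GAL4-PPARα LBD (30 ng), firefly luciferase reporter (50 ng), renilla normalization vector (20 ng) and carrier DNA. Ligands were added 8 h later for 18 h. Efficacy is given as % of maximal gemfibrozil fold induction, from at least three separate experiments.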

[2] = target: T2, Peroxisome proliferator-activated receptor alpha (Homo sapiens) (UniProt Q07869); experiment: Agonist activity at Gal4-fused PPARalpha expressed in HEK293 cells after 18 hrs by dual luciferase reporter gene assay relative to gemfibrozil; assay type: functional, cell-based; in short: as §1
T2 sequence (whole entry): T1 sequence (Q07869 whole entry)

HEK293 = experiment: Selectivity ratio of EC50 for Gal4-fused PPARalpha expressed in HEK293 cells to EC50 for Gal4-fused PPARgamma expressed in HEK293 cells; assay type: cell-based
[3] = target: T2, Peroxisome proliferator-activated receptor alpha (Homo sapiens); experiment: Agonist activity at PPARalpha in human HepG2 cells assessed as upregulation of CPT1a mRNA expression at 0.1 to 100 uM after 24 hrs by quantitative RT-PCR analysis; assay type: functional, cell-based
In short: (§2)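 HepG2 cells were kept in DMEM with 10% FCS and 1% penicillin/streptomycin and seeded at 5 × 10⁵ cells/well the day before. They were treated 24 h with ligands in DMSO diluted in growth medium, and vehicle-only cells served as controls. Total RNA was taken with TRIzol and DNase-treated. CPT1A mRNA was measured by RT-qPCR against cyclophilin and normalized to vehicle-treated cells. Data are mean ± SEM of four independent determinations run in duplicate.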

[4] = target: T2, Peroxisome proliferator-activated receptor alpha (Homo sapiens); experiment: Agonist activity at PPARalpha in human HepG2 cells assessed as upregulation of CPT1a mRNA expression after 24 hrs by quantitative RT-PCR analysis; assay type: functional, cell-based; in short: as §2
[5] = target: T2, Peroxisome proliferator-activated receptor alpha (Homo sapiens); experiment: Agonist activity at PPARalpha in human HepG2 cells assessed as upregulation of CPT1a mRNA expression at 10 uM after 24 hrs by quantitative RT-PCR analysis relative to gemfibrozil; assay type: functional, cell-based; in short: as §2
[6] = target: T2, Peroxisome proliferator-activated receptor alpha (Homo sapiens); experiment: Agonist activity at PPARalpha in human HepG2 cells assessed as upregulation of CPT1a mRNA expression at 100 uM after 24 hrs by quantitative RT-PCR analysis relative to gemfibrozil; assay type: functional, cell-based; in short: as §2

| SMILES | EC50 ([1]; read-out: EC50) [µM] | Efficacy [2] [%] | Activity [3] | EC50 ([1]; hek293) | Activity [4] | fold change (FC) [5] | fold change (FC) [6] | Ratio EC50 (HEK293) |
| --- | --- | --- | --- | --- | --- | --- | --- | --- |
| CC(C)(CCCOc1ccc(C(=O)/C=C/c2ccccc2)cc1)C(=O)O | 61.5 | 165 |  |  |  |  |  | 2.1 |
| O=C(O)CCCCOc1ccc(/N=N/c2ccccc2)cc1 |  |  |  | Not Active |  |  |  |  |
| O=C(O)CCCCOc1ccc(C(=O)/C=C/c2ccccc2)cc1 | 109 | 235 |  |  |  |  |  | 3 |
| Cc1ccc(C)c(OCCCC(C)(C)C(=O)O)c1 [GEMFIBROZIL] | 59 |  | Active |  |  |  |  | 0.7 |
| CC(C)(CCCOc1ccc(/N=N/c2ccccc2)cc1)C(=O)O | 43.7 | 76 |  |  |  |  |  | 0.8 |
| O=C(O)CCCCOc1ccc(Oc2ccccc2)cc1 |  |  |  | Not Active |  |  |  |  |
| CC(=O)c1ccc(OCCCCC(=O)O)cc1 |  |  |  | Not Active |  |  |  |  |
| CC(=O)c1ccc(OCCCC(C)(C)C(=O)O)cc1 |  |  |  | Not Active |  |  |  |  |
| O=C(O)CCCCOc1ccc(C(=O)c2ccccc2)cc1 | 27.1 | 123 |  |  |  |  |  | 1 |

Further lines, with some results ahead:

| EC50 ([1]; read-out: EC50) [µM] | Efficacy [2] [%] | Activity [3] | EC50 ([1]; hek293) | Activity [4] | fold change (FC) [5] | fold change (FC) [6] | SMILES | Ratio EC50 (HEK293) |
| --- | --- | --- | --- | --- | --- | --- | --- | --- |
| 9.3 | 106 | inactive |  |  |  |  | O=C(O)CCCCOc1ccc(NC(=O)Nc2ccccc2)cc1 | 1.3 |
| 18.8 | 206 |  |  |  |  |  | O=C(O)CCCCOc1ccc(/C=C/c2ccccc2)cc1 | 1.1 |
| 1 | 223 |  |  | Dose-dependent effect | 2 | 6 | CC(C)(CCCOc1ccc(/C=C/c2ccccc2)cc1)C(=O)O | 1.4 |
| 9.1 | 118 |  |  |  |  |  | CC(C)(CCCOc1ccc(Oc2ccccc2)cc1)C(=O)O | 1.4 |
| 9.3 | 82 |  |  |  |  |  | CC(C)(CCCOc1ccc(C(=O)c2ccccc2)cc1)C(=O)O | 0.9 |
| 11.3 | 94 | inactive |  |  |  |  | C=CCc1ccc(OCCCCC(=O)O)c(OC)c1 | 0.8 |
| 6.6 | 117 | inactive |  |  |  |  | C=CCc1ccc(OCCCC(C)(C)C(=O)O)c(OC)c1 | 1 |
